pIC50: −log10 of the molar value.
Key:
[1] = target: T1, Free fatty acid receptor 2 (Homo sapiens, UniProt O15552); assay: Agonist activity at human FFA2 receptor expressed in CHO cells assessed as inhibition of forskolin-induced cAMP production; type: functional, cell-based
T1 sequence (O15552 whole entry): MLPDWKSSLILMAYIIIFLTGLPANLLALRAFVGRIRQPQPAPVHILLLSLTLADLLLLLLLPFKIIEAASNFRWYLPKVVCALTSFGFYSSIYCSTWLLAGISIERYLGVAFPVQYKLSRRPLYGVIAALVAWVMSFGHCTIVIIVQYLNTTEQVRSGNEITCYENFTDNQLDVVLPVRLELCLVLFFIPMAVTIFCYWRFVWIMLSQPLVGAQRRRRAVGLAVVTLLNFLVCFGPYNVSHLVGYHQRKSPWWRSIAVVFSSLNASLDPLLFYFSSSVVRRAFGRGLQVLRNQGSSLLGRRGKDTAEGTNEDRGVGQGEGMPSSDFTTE
Procedure, shortened: (§1)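 Suspended cells, 10,000 per well, in Hank's balanced salt solution with 25 mM HEPES and 0.01% (w/v) BSA. Stimulated with forskolin (5 μM final) plus serially diluted test ligands, room temperature for 30 min. Antibody and lysis reagents then added, followed by overnight dark incubation with detection solution. Luminescence read (RLU). Efficacy expressed relative to acetate. Means of four experiments.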

[2] = target: T2, Free fatty acid receptor 2 (Homo sapiens) (UniProt O15552); assay: Agonist activity at human FFA2 receptor expressed in CHO cells assessed as inhibition of forskolin-induced cAMP production relative to acetate; type: functional, cell-based; procedure, shortened: as §1
T2 sequence (whole entry): T1 sequence (O15552 whole entry)

Compound | pIC50 [1] | Efficacy [2]
CN1CCN(c2cnc(NC(=O)[C@H](c3ccc(Cl)cc3)C(C)(C)C)s2)CC1 | 5.42 | 113%
CC[C@H](C(=O)Nc1nccs1)c1ccc(Cl)cc1 | 5.30 | 105%
CC(C)[C@H](C(=O)Nc1nc(C(C)(C)C)cs1)c1ccc(Cl)cc1 | 5.10 | 45%
CC(C)[C@H](C(=O)N(C)c1nccs1)c1ccc(Cl)cc1 | 4.08 | 37%
CC(C)[C@H](C(=O)Nc1ccc(F)cn1)c1ccc(Cl)cc1 | 5.89 | 93%
C=CC[C@H](C(=O)Nc1nccs1)c1ccc(Cl)cc1 | 5.96 | 88%
O=C(Nc1ncc(F)s1)[C@H](c1ccc(Cl)cc1)C1CC1 | 5.92 | 103%
CC(C)[C@H](C(=O)Nc1ccccc1)c1ccc(Cl)cc1 | < 4.00 | < 30%
CC(C)[C@H](C(=O)Nc1nc(C(F)(F)F)cs1)c1ccc(Cl)cc1 | 4.77 | 123%
CC(C)[C@H](C(=O)Nc1ncns1)c1ccc(Cl)cc1 | 5.70 | 99%
O=C(Nc1nccs1)C(c1ccc(Cl)cc1)c1ccc(Cl)cc1 | < 4.00 | < 30%
CC(C)(C)[C@H](C(=O)Nc1ncc(Br)s1)c1ccc(Cl)cc1 | 6.15 | 95%
Cc1nc(NC(=O)[C@H](c2ccc(Cl)cc2)C(C)C)sc1C | 5.74 | 97%
CC(C)[C@H](C(=O)Nc1ccon1)c1ccc(Cl)cc1 (racemic) | 4.44 | 90%
O=C(Nc1ncc(F)s1)C1(c2ccc(Cl)cc2)CC1 | < 4.00 | < 30%
CC(C)[C@H](C(=O)Nc1cccnn1)c1ccc(Cl)cc1 | 5.64 | 101%
CC(C)C(C(=O)O)c1ccc(Cl)cc1 (racemic) | < 4.00 | < 30%
O=C(Nc1nccs1)[C@@H](CC1CC1)c1ccc(Cl)cc1 | 5.06 | 72%
CC(C)(C(=O)Nc1ncc(F)s1)c1ccc(Cl)cc1 | 4.30 | 57%
CC(C)[C@H](NS(=O)(=O)c1nccs1)c1ccc(Cl)cc1 | < 4.00 | < 30%
CC(C)[C@H](C(=O)NCc1ccccc1)c1ccc(Cl)cc1 | < 4.00 | < 30%
CC(C)[C@H](C(=O)Nc1cc[nH]n1)c1ccc(Cl)cc1 |  | < 30%
CNC(=O)[C@H](c1ccc(Cl)cc1)C(C)C | 4.96 | 66%
CC(C)[C@H](C(=O)Nc1nncs1)c1ccc(Cl)cc1 | 4.92 | 115%
CC(=O)O [ACETIC ACID] | 3.92 | 100%
CC(C)C(C(=O)Nc1ncccn1)c1ccc(Cl)cc1 (racemic) | 4.28 | 50%
CC(C)[C@H](C(=O)Nc1ncc(C(N)=O)s1)c1ccc(Cl)cc1 | 4.15 | 59%

Compound | pIC50 [1] | Efficacy [2]
O=C(Cc1ccc(Cl)cc1)Nc1nccs1 | < 4.00 | < 30%
O=C(Nc1ncc(F)s1)[C@H](c1ccnc(Cl)c1)C1CC1 | 4.80 | 120%
CC(C)(C)[C@H](C(=O)Nc1ncc(S(C)(=O)=O)s1)c1ccc(Cl)cc1 | 5.47 | 107%
CSc1cnc(NC(=O)[C@H](c2ccc(Cl)cc2)C(C)(C)C)s1 | 6.30 | 109%
CC(C)[C@H](C(=O)NC1=NC(=O)CS1)c1ccc(Cl)cc1 | 4.70 | 96%
COC(=O)c1cnc(NC(=O)[C@H](c2ccc(Cl)cc2)C(C)C)s1 | 5.70 | 98%
CC(C)C(C(=O)Nc1cccnc1)c1ccc(Cl)cc1 (racemic) | 4.31 | 73%
CC(C)C(C(=O)Nc1nc2ccccc2[nH]1)c1ccc(Cl)cc1 (racemic) | 5.28 | 84%
O=C(Nc1ncc(F)s1)C1(c2ccc(Cl)cc2)CCC1 | 5.82 | 89%
CS(=O)(=O)c1ccc([C@@H](C(=O)Nc2ncc(F)s2)C2CC2)cc1 | < 4.00 | < 30%
CC(C)[C@H](C(=O)Nc1ccn[nH]1)c1ccc(Cl)cc1 | < 4.00 | 
Cc1csc(NC(=O)[C@H](c2ccc(Cl)cc2)C(C)C)n1 | 5.85 | 87%
CC(C)(C)[C@H](C(=O)Nc1ncc(F)s1)c1ccc(Cl)cc1 | 6.15 | 92%
O=C(Nc1ncc(F)s1)C1(c2ccc(Cl)cc2)CCCC1 | 5.30 | 88%
CC(C)C(C(=O)Nc1cnccn1)c1ccc(Cl)cc1 (racemic) | 5.24 | 115%
CC(C)[C@H](C(=O)Nc1ncc(C#N)s1)c1ccc(Cl)cc1 | 5.70 | 105%
CC(C)[C@H](C(=O)Nc1nnc(C(F)(F)F)s1)c1ccc(Cl)cc1 | 5.72 | 115%
CC(C)[C@H](CNc1nccs1)c1ccc(Cl)cc1 | < 4.00 | < 30%
CN(C)c1cnc(NC(=O)[C@H](c2ccc(Cl)cc2)C(C)(C)C)s1 | 5.80 | 112%
CCC(=O)O |  | 100%
CC(C)[C@H](C(=O)NC1=NCCS1)c1ccc(Cl)cc1 | 5.68 | 109%
CC(C)C(C(=O)Nc1nnn[nH]1)c1ccc(Cl)cc1 (racemic) | < 4.00 | < 30%
CC(C)[C@H](C(=O)NC(C)(C)C)c1ccc(Cl)cc1 | < 4.00 | < 30%
CC(C)C(C(N)=O)c1ccc(Cl)cc1 (racemic) | < 4.00 | < 30%
CC(C)[C@H](C(=O)Nc1ccncc1)c1ccc(Cl)cc1 | 4.25 | 40%
CC(C)[C@H](C(=O)Nc1nc2cc(Cl)ccc2o1)c1ccc(Cl)cc1 | 5.37 | 88%
CC(C)(C)[C@H](C(=O)Nc1ncc(Cc2ccc(Cl)cc2)s1)c1ccc(Cl)cc1 | 4.60 | 100%

Compound | pIC50 [1] | Efficacy [2]
CC(C)[C@H](NC(=O)c1nccs1)c1ccc(Cl)cc1 | < 4.00 | < 30%
CC(C)[C@H](C(=O)Nc1ncco1)c1ccc(Cl)cc1 | 4.60 | 92%
CO/C(=N\c1nccs1)[C@H](c1ccc(Cl)cc1)C(C)C | < 4.00 | < 30%
CC(C)[C@H](C(=O)Nc1cnns1)c1ccc(Cl)cc1 | 4.24 | 48%
O=C(Nc1ncc(F)s1)[C@H](c1ccc(C(F)(F)F)cc1)C1CC1 | 5.96 | 108%
CC(C)C(C(=O)Nc1nc2ccccc2s1)c1ccc(Cl)cc1 (racemic) | 5.52 | 91%
CC(C)[C@@H](C(=O)Nc1nccs1)c1ccc(Cl)cc1 | < 4.00 | < 30%
CC(C)(C)[C@H](C(=O)Nc1ncc(C(F)(F)F)s1)c1ccc(Cl)cc1 | 5.82 | 95%
COCC[C@H](C(=O)Nc1nccs1)c1ccc(Cl)cc1 | 3.77 | 53%
CC(C)(C)[C@H](C(=O)Nc1ncc(N2CCS(=O)(=O)CC2)s1)c1ccc(Cl)cc1 | 5.62 | 118%
O=C(Nc1ncc(F)s1)[C@H](c1ccccn1)C1CC1 | 4.35 | 75%
CC(C)[C@H](C(=O)Nc1ncc(C(F)(F)F)s1)c1ccc(Cl)cc1 | 5.82 | 95%
CCC[C@H](C(=O)Nc1nccs1)c1ccc(Cl)cc1 | 5.26 | 108%
CC(C)C(C(=O)Nc1nc(-c2cccnc2)cs1)c1ccc(Cl)cc1 (racemic) | < 4.00 | < 30%
CC(C)[C@H](C(=O)Nc1ccccn1)c1ccc(Cl)cc1 | 5.85 | 92%
O=C(Nc1ncc(F)s1)C1(c2ccc(Cl)cc2)CCCCC1 | 5.07 | 81%
CC(C)[C@H](C(=O)Nc1ncc(C(=O)O)s1)c1ccc(Cl)cc1 | 4.10 | 42%
CC(C)(C)[C@H](C(=O)Nc1ncc(N2CCOCC2)s1)c1ccc(Cl)cc1 | 5.80 | 111%
CC(C)C[C@H](C(=O)Nc1nccs1)c1ccc(Cl)cc1 | 6.22 | 68%
CC(C)[C@H](C(=O)Nc1ncc[nH]1)c1ccc(Cl)cc1 | 4.70 | 55%
CC(C)(C)[C@H](C(=O)Nc1ncc(C#N)s1)c1ccc(Cl)cc1 | 5.82 | 106%
CC(C)[C@H](C(=O)Nc1cccc(F)n1)c1ccc(Cl)cc1 | 5.96 | 84%
CC(C)C(c1ccc(Cl)cc1)S(=O)(=O)Nc1nccs1 (racemic) | < 4.00 | < 30%
CC(C)(C)[C@H](C(=O)Nc1ncc(C(O)(C(F)(F)F)C(F)(F)F)s1)c1ccc(Cl)cc1 | 5.92 | 113%
C[C@H](C(=O)Nc1nccs1)c1ccc(Cl)cc1 | 4.34 | 83%
CC(C)C(C(=O)Nc1nccs1)c1ccc(Cl)cc1 (racemic) | 6.10 | 98%

Reference: ChEMBL document CHEMBL1153229, “The first synthetic agonists of FFA2: Discovery and SAR of phenylacetamides as allosteric modulators” (Bioorg Med Chem Lett, 2010)
